In ChEMBL document CHEMBL1123264, “Conformationally restricted congeners of hypotensive and platelet aggregation inhibitors: 6-aryl-5-methyl-4,5-dihydro-3(2H)-pyridazinones derived from 5H-indeno[1,2-c]pyridazine” (J Med Chem, 1986):
Active and inactive are the calls of the source. The calls are words filed in the database; no cut-off is given here.

Key:
Cavia porcellus [1] = species: Cavia porcellus; experiment: Compound was tested in vitro for antiaggregation induced by collagen (0.8 ug/mL) in guinea pig PRP; type: functional
Method in brief: (§1)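 Born method. Citrated (3.8%, 1:10) aortic blood from fasted male guinea pigs under pentobarbital, centrifuged to give platelet-rich plasma. Incubated 10 min at room temperature with compound at 66 μM. Aggregation triggered by ADP, equine tendon collagen or thrombin. Result is % inhibition vs controls, mean of five experiments; thrombin values read at 2 or 4 min.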

Cavia porcellus [2] = species: Cavia porcellus; experiment: Compound was tested in vitro for antiaggregation induced by 0.5 uM ADP in guinea pig PRP; type: functional; method in brief: as §1
Cavia porcellus [3] = species: Cavia porcellus; experiment: In vitro inhibition of platelet aggregation induced by 0.5 uM ADP (irreversible activity) was determined in guinea pig PRP; type: functional; method in brief: as §1
Cavia porcellus [4] = species: Cavia porcellus; experiment: Compound was tested in vitro for antiaggregation induced by thrombin at 0.625 IU/mL in guinea pig PRP after 4 min; type: functional; method in brief: as §1
[5] = Compound was tested for its lethality in vivo in mouse; type: ADME, organism-based
Cavia porcellus [6] = species: Cavia porcellus; experiment: Compound was tested in vitro for antiaggregation induced by thrombin at 0.625 IU/mL in guinea pig PRP after 2 min; type: functional; method in brief: as §1
Rattus norvegicus [7] = experiment: Compound was evaluated for its antiinflammatory activity in rat by Carrageenan paw edema test; type: functional
Method in brief: (§2)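 Male Sprague-Dawley rats, 130–150 g, fasted 18 h, 8/group. Compound in 1% carboxymethylcellulose by gavage; 1 h later 0.1 mL 1% carrageenin injected into the right hind paw. Paw volume measured by plethysmometer at 0, 1 and 3 h. Inhibition at 3 h vs vehicle controls; ED50 is the dose giving 50% inhibition.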

Rattus norvegicus [8] = species: Rattus norvegicus; experiment: Dose that lowers blood pressure by 25 mm Hg was determined in spontaneous hypertensive rats (SHR); type: functional
Method in brief: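 Conscious SH rats, 150–200 g, fasted 12 h, warmed at 33 °C for 30 min before tail-cuff plethysmography of systolic pressure. Suspension in 1% methylcellulose by gavage at 1.56, 3.125, 6.25, 12.5 and 25 mg/kg, 6 rats/dose, read hourly for 6 h. ED25 is the dose lowering pressure by 25 mmHg at peak, taken from log dose-response curves.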

Mus musculus = species: Mus musculus; experiment: In vitro antithrombotic activity in mouse; type: functional; conditions: in the assay text read “In vivo” for “In vitro”
Method in brief: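 Male Swiss mice, 20–30 g, 10/group. Oral dose in 1% hydroxymethylcellulose, equimolar to ASA 20 mg/kg. At 1 h, iv tail injection of collagen (200 μg/mL) plus adrenaline (200 μM), 10 mL/kg, after warming at 27 °C. Death or hind-limb paralysis over 15 min counted; % protection = (Nc−Nt)/Nc×100.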

Rattus norvegicus [9] = species: Rattus norvegicus; experiment: (§3) Relative activity with respect to the dihydralazine was determined; type: functional
Method in brief: (§4)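 SH rats, fasted, given a single oral dose of 12.5 mg/kg in 1% methylcellulose by gavage. Tail-cuff systolic pressure read hourly; area under the curve taken over 0–6 h. Dihydralazine was the reference; relative activity is AUC(dihydralazine)/AUC(compound), and a smaller AUC means higher activity.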

Rattus norvegicus [10] = species: Rattus norvegicus; experiment: Antihypertensive activity in normotensive rats; type: functional
Method in brief: (§5)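 Unanesthetized male Sprague-Dawley rats, 150–200 g, fasted 12 h, warmed at 33 °C for 30 min. Oral dosing at 6.25, 12.5 and 25 mg/kg; dihydralazine 0.78–6.25 mg/kg po. Tail-cuff systolic pressure read hourly for 6 h, 6 rats/dose. ED25 is the dose lowering pressure by 25 mmHg at peak, taken from log dose-response curves.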

Rattus norvegicus [11] = species: Rattus norvegicus; experiment: Compound was evaluated for its antiulcer activity in rat; type: functional
Method in brief: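 Male Sprague-Dawley rats, 180–250 g, 8/group, fasted 24 h with water. Compound by gavage right after indomethacin 15 mg/kg ip. Stomachs examined 5 h later under a 10× microscope; lesion number and severity scored on an arbitrary scale. ED50 is the dose reducing lesions by 50%.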

[12] = (§6) Area under curve was determined for 0-6 hr duration using dihydralazine as reference drug for the peak blood pressure; type: ADME; set-up: concentration or dose not given beside the values; method in brief: as §4
[13] = (§7) relative activity with respect to the dihydralazine was determined; type: functional; method in brief: as §4
Rattus norvegicus [14] = species: Rattus norvegicus; experiment: as §6; type: functional, organism-based; method in brief: as §4
Rattus norvegicus [15] = species: Rattus norvegicus; experiment: Compound was tested for antihypertensive activity in normotensive rats and the dose that lowered by 25 mmHg of the blood pressure was determined; type: functional; method in brief: as §5
[16] = as §3; type: functional; method in brief: as §4
Rattus norvegicus [17] = species: Rattus norvegicus; experiment: as §7; type: functional; method in brief: as §4
Rattus norvegicus [18] = experiment: Compound was evaluated for its antiinflammatory activity in rat by Carrageenan paw edema test; Inactive; type: functional, organism-based; method in brief: as §2
Cavia porcellus [19] = species: Cavia porcellus; experiment: Compound was tested in vitro for its antiaggregation induced by thrombin at 0.625 IU/mL in guinea pig PRP after 4 min; type: functional; method in brief: as §1

SMILES	Activity (Cavia porcellus [1])	Activity (Cavia porcellus [2])	Activity (Cavia porcellus [3])	Activity (Cavia porcellus [4])	LD50 [5]	Activity (Cavia porcellus [6])	ED50 (Rattus norvegicus [7])	ED25 (Rattus norvegicus [8])	Activity (Mus musculus)	Activity (Rattus norvegicus [9])	ED25 (Rattus norvegicus [10])	ED50 (Rattus norvegicus [11])	AUC units [12]	Activity [13]	AUC units (Rattus norvegicus [14])	ED25 (Rattus norvegicus [15])	Activity [16]	Activity (Rattus norvegicus [17])	ED50 (Rattus norvegicus [18])	Activity (Cavia porcellus [19])
CC(=O)Nc1ccc2c(c1)CC1CC(=O)NN=C21 (stereo not drawn)	73	45	81	100	1000 mg/kg	95	160 mg/kg	2.6 mg/kg	100	1.02	25 mg/kg	0.3 mg/kg	17560							
N/N=c1\[nH][nH]/c(=N\N)c2ccccc12 [DIHYDRALAZINE]								0.72 mg/kg						1	17900	3.12 mg/kg				
CC(Cl)C(=O)Nc1ccc2c(c1)CC1CC(=O)NN=C21 (stereo not drawn)	60	48	40	83	1000 mg/kg	84	155 mg/kg	10 mg/kg	62			0.3 mg/kg	27140				0.66			
Nc1ccc2c(c1)CC1CC(=O)NN=C21 (stereo not drawn)	58	31	66	34	308 mg/kg	44	40.8 mg/kg	2.6 mg/kg	87	0.74		100 mg/kg	24350							
CC(=O)Nc1ccc2c(c1)CC1CC(=O)N(C)N=C21 (stereo not drawn)	40	4	23		1000 mg/kg	5		15 mg/kg	50				31960					0.6	inactive	37
CN1N=C2c3ccc(N)cc3CC2CC1=O (stereo not drawn)	26	7	33	37	750 mg/kg	36		15.5 mg/kg	58	0.49			36740						inactive	
